# Source: ChEMBL document CHEMBL4138242, “Synthesis and antibacterial evaluation of novel cationic chalcone derivatives possessing broad spectrum antibacterial activity” (Eur J Med Chem, 2018)
# Tested on: Escherichia coli
# Experiment: Ratio of MIC for Escherichia coli ATCC 25922 after 20 passages to MIC for Escherichia coli ATCC 25922 before 20 passages
# Format: functional, organism-based
# In short: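 The MIC was first measured by broth microdilution. Cells grown at MIC/2 were then carried into a fresh MIC assay after each 24 h, repeated over 20 serial passages. Norfloxacin (S. aureus) and colistin (E. coli) served as control antibiotics. Resistance was defined as a >4-fold rise over the original MIC.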
sequence,measurement,value
COLISTIN,Ratio,32
